T cell HTS: modulators of CD8 T cell-vesicle binding, primary screen, mouse 2C CD8+ T cells, flow cytometry | 2C CD8+ T cell-vesicle binding; hits give low values | response (vesicle binding), % at 7 µM | actives 0.068% (n = 330,000) | AID 2052, 2009;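 active = response, share of CD8 T cells binding vesicles, and their 90th percentile fluorescence all below set limits, cut at about 80% in these data, passing the limit was not always enough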;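 also: values below 100% mean blocked vesicle binding to the CD8+ T cells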
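System: murine 2C transgenic CD8+ T lymphocytes; also added: QL9-loaded Drosophila micro-vesicles; times: binding 1.5 h at 37 °C; measured by: flow cytometry, PE anti-B7-1 (FL2) versus Alexa647 anti-CD8 (FL8), PFA-fixed; control set: Peptide-free naked vesicles (low) and QL9 vesicles with 0.7% DMSO vehicle (high)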
ALR H2O2 inh: inhibitors of human ALR sulfhydryl oxidase, primary screen, biochemical, H2O2 detection, HRP-luminol luminescence, single point | FAD-linked sulfhydryl oxidase ALR (Homo sapiens), P55789 | purified ALR, DTT oxidation | AID 485317, 2010 | inhibition, % (no concentration beside the values) | actives 3.8% (n = 290,000);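 active = mean replicate inhibition above about 79%, with every replicate also reaching it, limit read from the data; inconclusive = only one of the two criteria met; inactive = mean below limit and not every replicate reaching it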
Target sequence (P55789 whole entry, looked up): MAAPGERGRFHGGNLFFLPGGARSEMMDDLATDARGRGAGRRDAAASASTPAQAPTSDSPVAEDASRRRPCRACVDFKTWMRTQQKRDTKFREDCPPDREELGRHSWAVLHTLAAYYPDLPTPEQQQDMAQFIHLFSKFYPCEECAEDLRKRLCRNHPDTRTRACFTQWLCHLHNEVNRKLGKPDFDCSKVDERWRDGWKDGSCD
Glyco luc inh: increase of ERlucT glycosylation luciferase signal, primary screen, N-linked glycosylation inhibitor project, D54 ERlucT cells, luminescence, set 2; actives 0.23% (n = 360,000); reporter increase, % at 12.5 µM; D54 ERlucT glycosylation luciferase reporter, 24 h; percent of 100 nM tunicamycin response;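 active = mean luciferase reporter signal, scaled so untreated is 0 and the glycosylation-blocking control 100, at or above a set limit in every replicate; inconclusive = mean reaches the limit but not every replicate does; inactive = mean below the limit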;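 also: luciferase carries N-glycosylation sites so blocking glycosylation raises the light; 0% = median of neutral control wells and 100% = median of 100 nM tunicamycin wells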
Starred values were filed as active, the others as inactive; i = inactive; ? = inconclusive; / = not tested or not shown. The sample as a whole holds a higher share of hits than the screen did.

SMILES	T cell HTS	ALR H2O2 inh	Glyco luc inh
O=C(Nc1nc(-c2ccccc2)cs1)c1cccs1	554	2	4
CCOC(=O)C1CCN(Cc2ccc(N(C)C)cc2)CC1	345	99*	2
CN(C(=O)COC(=O)COc1ccc(N(C)S(=O)(=O)c2ccc(Cl)cc2)cc1)c1ccccc1	/	/	3
CC(=O)SCC(=O)N=c1sc2cc(F)ccc2n1C	219	99*	5
Cc1cc(NC(=O)CSc2nc(-c3ccccc3)c(C#N)c(=O)[nH]2)no1	908	/	-2
CCOc1ccc(C(=O)NC2CCN(CC(=O)NCc3ccccc3)CC2)cc1	383	29	1
CC(=O)Nc1cccc(N=NN2CCCCC2)c1	55	88*	0
CCc1nnc(SCC(=O)Nc2ccccc2)nc1CC	235	0	3
Cn1c(SCC(=O)Nc2ccc(Br)cc2)nc(O)cc1=O	313	99*	3
CCN(CC)CCn1c2c(c(SCC(=O)Nc3cccc4ccccc34)nc1=O)CCCC2	165	96*	-7
COc1ccc(C(C)(O)c2nc(-c3ccccc3OC)cs2)cc1 (stereo not given)	/	/	10
Cc1ccc(-c2nc(CS(=O)CC(=O)NCCN(CC(C)C)CC(C)C)c(C)o2)cc1 (stereo not given)	397	99*	0
C/C(=N\N(Cc1ccccc1)c1ccccc1)c1cccnc1	281	99*	-6
O=C(Nc1c2c(nn1-c1ccccc1)CS(=O)(=O)C2)c1ccccc1Br	206	-3	0
CCOc1cc(/C=N/Nc2ncc(C)c(=O)[nH]2)ccc1O	185	100*	4
CCCCC(=O)NNC(=O)N1c2ccccc2Sc2ccccc21	226	99*	-1
CCC1CCCCN1CCCNC(=O)Cn1cc2c(n1)-c1c(oc(C(=O)N3CCCC3)c1C)CC2 (stereo not given)	116	-43	1
O=C(c1ccc(CS(=O)Cc2ccccc2Cl)o1)N1CCN(c2cccc(Cl)c2)CC1 (stereo not given)	373	99*	-1
O=C(Nc1nc(COc2ccccc2)cs1)c1ccccc1F	202	4	-4
CCOc1ccc(/C=C2/SC(=S)N(C(C(=O)O)c3ccccc3)C2=O)cc1OCC (stereo not given)	/	/	0
COc1cccc(C(=O)COc2ccc3c(C)cc(=O)oc3c2)c1	166	-11	38*
CC(C)(C)OC(=O)C[C@H]1C/C=C\C[C@H](CC(=O)N[C@H](CO)Cc2ccccc2)C(=O)N2CCC[C@@H]2COC1=O	232	-1	-1
O=C(NC1CCCCC1)c1ccc(CS(=O)Cc2ccc(Cl)cc2)o1 (stereo not given)	296	0	-1
CCOc1cc(/C=C2\SC(=S)N(C(C(=O)O)c3ccccc3)C2=O)ccc1O (stereo not given)	163	100*	-1
COc1cc(/C=N/NC(=O)C(=O)Nc2ccccn2)ccc1O	277	?	0
SMILES	T cell HTS	ALR H2O2 inh	Glyco luc inh
CC(C)c1ccc(/C=N/Nc2ccc(C(=O)O)cc2)cc1	433	98*	-15
COc1ccccc1CNC(=O)CCCn1nc(C)c2c(C)n(-c3ccc(C)cc3)nc2c1=O	305	-3	1
CC(OC(=O)c1ccc2c(=O)n3c(nc2c1)CCC3)C(=O)NC1CCCCC1C (stereo not given)	0	13	2
N#CCC(=O)Nc1ccc(C(=O)NNC(=S)NC2CC2)cc1	/	/	-4
CCN(Cc1nc2ccccc2c(=O)[nH]1)C(=O)c1cc2c(s1)CCCCC2	219	-1	-1
COCCn1nnnc1C(CC(C)C)N1CCN(c2ccccc2)CC1 (stereo not given)	471	93*	0
O=C(c1n[nH]c2ccccc12)N1CCN(S(=O)(=O)c2ccc(Cl)cc2)CC1	222	0	0
CC(NC(=O)c1cccc2c1Oc1ccccc1S2)C(=O)O (stereo not given)	/	/	-1
O=C1CC(N2CCCCCC2)C(=O)N1c1ccc2c(c1)OCO2 (stereo not given)	212	3	3
Cc1ccc(C(=O)N2CCN(C(=O)C3CCCO3)CC2)cc1 (stereo not given)	375	0	-1
COC(=O)c1ccc(NC2c3ncccc3C(=O)N2Cc2cccs2)cc1 (stereo not given)	173	-15	2
COc1cc(N)c(Cl)cc1C(=O)OCC(=O)N1c2ccccc2NC(=O)C1(C)C	340	/	-1
O=C(Nc1nc(-c2ccccn2)cs1)c1ccc(Cl)s1	254	87*	-7
Cc1cc(Cl)cc2sc(=S)[nH]c12	/	/	1
CC(NC(=O)COC(=O)c1nc(Cl)ccc1Cl)c1ccccc1 (stereo not given)	192	-3	1
Cc1ccc(CSCc2ccc(C(=O)NCCC(C)C)o2)cc1	23	8	-3
CCCn1c2ccccc2c2cnn(CC(=O)NC3CCCCC3C)c(=O)c21 (stereo not given)	227	-1	6
Oc1ccc2cc(Br)ccc2c1CN1CCCC1	186	76*	2
COc1ccc(CC(=O)Oc2ccc(F)c(F)c2)cc1S(=O)(=O)N1CCOCC1	482	10	4
COc1cc2c(cc1OC)C(c1ccccc1)N(C(=O)CSCC(=O)O)CC2 (stereo not given)	545	-8	2
O=C(NCc1ccc(F)cc1)C1CC(=O)N(Cc2ccco2)C1 (stereo not given)	308	-4	1
C(=N\N(Cc1ccccc1)c1ccccc1)/c1cccnc1	369	-17	-2
Cc1ccc(C)c(SCC(=O)NCC(c2ccco2)N2CCCCC2)c1 (stereo not given)	808	1	-5
NNC(=O)c1cc2sccc2s1	146	98*	0
CCCCCCN1C[C@H](O)[C@@H](n2cc(C3CC3)nn2)C[C@@H]1c1ccccc1	/	/	1
SMILES	T cell HTS	ALR H2O2 inh	Glyco luc inh
C=CCSc1nnc2c(n1)OC(c1ccco1)Nc1ccccc1-2 (stereo not given)	219	98*	5
COc1ccc(N2CCN(S(=O)(=O)CCNC(=O)C3CCCCC3)CC2)cc1	417	2	0
CCn1cc(C(=O)N[C@@H](CCSC)C(=O)NCCCOC)c(=O)c2cc3c(cc21)OCO3	150	/	1
COc1ccc(NC(=O)CSCc2ccc(C#N)cc2)c(OC)c1	84	98*	0
CCCCN(C(=O)C1CC(=O)N(c2ccc(CC)cc2)C1)c1c(N)n(CCC)c(=O)[nH]c1=O (stereo not given)	/	/	1
CN(C)S(=O)(=O)c1ccc2nc(NC(=O)c3cccs3)sc2c1	887	86*	-8
Cc1oc(-c2ccccc2Cl)nc1CS(=O)CC(=O)NCc1ccc(Cl)cc1 (stereo not given)	840	99*	0
